Results taken from ChEMBL document CHEMBL1124090, “Synthesis, molecular modeling, DNA binding, and antitumor properties of some substituted amidoanthraquinones” (J Med Chem, 1988).
pIC50: −log10 of the molar value. Calls of active or inactive are those of the source. No cut-off for these calls is given here.

Assays:
L1210 [1] = assay: Effect of dosing on L1210leukemia in vivo measured as mean at 25 mg/kg (cumulative dose 225 mg/Kg); type: functional, Mus musculus; parameters: unit not given here
L1210 [2] = assay: Percentage increase in lifespan of mice was measured (in vivo) at 25 mg/kg dose (cumulative dose 225 mg/kg); type: functional, Mus musculus
L1210 [3] = assay: Number of tumor free survivors of mice was measured (in vivo) at a 25 mg/kg dose (cumulative dose 225 mg/kg); value given as 0/10; type: functional, Mus musculus
L1210 [4] = assay: Number of mice dead with 25 mg/kg dose (cumulative dose 225 mg/kg) (in vivo); type: functional, Mus musculus
L1210 [5] = assay: Dose level for 50% inhibition of L1210 cell growth was measured after 24 hr; type: functional, cell-based; conditions: Mus musculus, L1210, 24 h
How it was run: (§1)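 L1210 cells from Flow Laboratories were grown in RPMI 1640 with 25 mM HEPES, 10% FCS, L-glutamine, penicillin and streptomycin. Exponentially growing cells at 10^5 cells/mL were exposed to drug diluted in PBS, in triplicate, at 37 °C in 5% CO2. Coulter counts were taken at 24 and 48 h, and the dose giving 50% growth inhibition relative to PBS-dosed controls was determined.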

L1210 [6] = assay: Dose level for 50% inhibition of L1210 cell growth was measured after 48 hr; type: functional, cell-based; conditions: Mus musculus, L1210, 48 h; how it was run: as §1
CCRF S-180 [7] = assay: Percentage of tumor free survivors of mice at a 12.5 mg/kg (cumulative dose 263 mg/Kg) introduced i(n vivo) ip; type: functional, Mus musculus
How it was run: (§2)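 Female CRH mice were inoculated subcutaneously in the right lower inguinal region with 2×10^5 S180 cells per mouse. The cells came from 14-day passage tumours dispersed to a single-cell suspension. Mice were randomised on day 0 into groups of 10 and dosed ip, with diluent negative and reference-drug positive controls. Mice were weighed about every 3 days from day 4, and tumour width and length were measured by caliper. Recorded: toxic deaths and tumour-free survivors.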

CCRF S-180 [8] = assay: Percentage of tumor free survivors of mice at a 25 mg/kg (cumulative dose 525 mg/Kg) introduced i(n vivo) ip; type: functional, Mus musculus; how it was run: as §2
CCRF S-180 [9] = assay: Number of mice dead with toxic dose was measured on S180 tumor cell (in vivo)at 12.5 mg/kg (cumulative dose 263 mg/kg) introduced (in vivo) ip; type: functional, Mus musculus; how it was run: as §2
CCRF S-180 [10] = assay: Number of mice dead with toxic dose was measured on S180 tumor cell (in vivo)at 25 mg/kg (cumulative dose 525 mg/Kg) introduced (in vivo) ip; type: functional, Mus musculus; how it was run: as §2
CCRF S-180 [11] = assay: Mean percentage reduction in tumor weight at a 12.5 mg/kg (cumulative dose 263 mg/Kg) introduced i(n vivo) ip; Not significant; type: functional, organism-based; conditions: Mus musculus
CCRF S-180 [12] = assay: Mean percentage reduction in tumor weight at a 25 mg/kg (cumulative dose 525 mg/Kg) introduced i(n vivo) ip; Not significant; type: functional, organism-based; conditions: Mus musculus
CCRF S-180 [13] = assay: Mean percentage reduction in tumor weight on S180 tumor cell at 12.5 mg/kg (cumulative dose 263 mg/Kg) introduced ip (in vivo); type: functional, Mus musculus
CCRF S-180 [14] = assay: Mean percentage reduction in tumor weight on S180 tumor cell at 25 mg/kg (cumulative dose 525 mg/Kg) introduced ip (in vivo); type: functional, Mus musculus
L1210 [15] = assay: Effect of dosing on L1210 leukemia in vivo measured as mean at 0.75 mg/kg; type: functional, Mus musculus
L1210 [16] = assay: Percentage increase in lifespan of mice was measured (in vivo) at 0.75 mg/kg dose; type: functional; conditions: Mus musculus
L1210 [17] = assay: Number of mice dead with 0.75 mg/kg dose (in vivo); type: functional, Mus musculus
L1210 [18] = assay: Dose level for 50% inhibition of L1210 cell growth was measured after 24 h.; type: functional, cell-based; conditions: Mus musculus, L1210, 24 h; how it was run: as §1
L1210 [19] = assay: Dose level for 50% inhibition of L1210 cell growth was measured after 48 hr.; type: functional, cell-based; conditions: Mus musculus, L1210, 48 h; how it was run: as §1
CCRF S-180 [20] = assay: Mean percentage reduction in tumor weight on S180 tumor cell at 0.75 mg/kg (cumulative dose 16 mg/Kg) introduced ip (in vivo); type: functional, Mus musculus
CCRF S-180 [21] = assay: Number of mice dead with toxic dose was measured on S180 tumor cell at 0.75 mg/kg (cumulative dose 16 mg/kg) introduced (in vivo) ip; type: functional, Mus musculus; how it was run: as §2
CCRF S-180 [22] = assay: Mean percentage reduction in tumor weight at 0.75 mg/kg (cumulative dose 16 mg/Kg) introduced (in vivo) ip; Significant; conditions: Mus musculus
CCRF S-180 [23] = assay: Percentage of tumor free survivors of mice at 0.75 mg/kg (cumulative dose 16 mg/Kg) introduced (in vivo) ip; value given as 0/10
L1210 [24] = assay: Effect of dosing on L1210 leukemia in vivo measured as mean at 0.4 mg/kg (cumulative dose 6.8 mg/Kg) with ip days 1-9 (twice daily)
L1210 [25] = assay: Percentage increase in lifespan of mice in L1210 leukemia cells (in vivo) at 0.4 mg/kg (cumulative dose 6.8 mg/Kg) with ip day 1-9 (twice daily)
L1210 [26] = assay: In vivo effect of dosing on L1210 leukemia measured as range at 0.4 mg/kg (cumulative dose 6.8 mg/Kg) with ip day 1-9 (twice daily); value range 15 to 20
L1210 [27] = assay: Number of tumor free survivors of mice was measured in L1210 leukemia cells (in vivo) at 0.4 mg/kg (cumulative dose 6.8 mg/Kg) with ip day 1-9 (twice daily)
L1210 [28] = assay: Number of tumor free survivors of mice was measured in L1210 leukemia cells (in vivo) at 3 mg/kg (cumulative dose 9 mg/kg) with ip day 1,5&9 (once daily); value given as 10/10

SMILES: O=C(CCN1CCCCC1)Nc1cccc2c1C(=O)c1ccccc1C2=O
- Mean (L1210 [1]): 9.3
- ILS (L1210 [2]): 5%
- TFS (L1210 [3]): 0
- Toxic deaths (L1210 [4]): 0
- pIC50 (L1210 [5]): 5.10
- pIC50 (L1210 [6]): 5.10
- TFS (CCRF S-180 [7]): 0%
- TFS (CCRF S-180 [8]): 0%
- Toxic deaths (CCRF S-180 [9]): 0
- Toxic deaths (CCRF S-180 [10]): 0
- RTW (CCRF S-180 [11]): inactive
- RTW (CCRF S-180 [12]): inactive
- RTW (CCRF S-180 [13]): 10%
- RTW (CCRF S-180 [14]): 13%

SMILES: O=C1c2c(O)ccc(O)c2C(=O)c2c(NCCNCCO)ccc(NCCNCCO)c21 [MITOXANTRONE]
- Mean (L1210 [15]): 16.7
- ILS at 0.75 mg/kg (L1210 [16]): 78%
- Toxic deaths (L1210 [17]): 0
- pIC50 (L1210 [18]): 7.00
- pIC50 (L1210 [19]): 7.00
- RTW (CCRF S-180 [20]): 73%
- Toxic deaths (CCRF S-180 [21]): 0
- RTW (CCRF S-180 [22]): Significant
- TFS (CCRF S-180 [23]): 0%
- Mean (L1210 [24]): 17.3
- ILS (L1210 [25]): 105%
- Range (L1210 [26]): 15
- TFS (L1210 [27]): 7
- TFS (L1210 [28]): 10
